# Results gathered from unrelated publications.
# MAPK14: Mitogen-activated protein kinase 14 (MAPK14, Homo sapiens, UniProt Q16539)
# ADRA2C: Alpha-2C adrenergic receptor (ADRA2C, Homo sapiens, UniProt P18825)
# PLEKHA3: PLEKHA3 (Homo sapiens, UniProt Q9HB20)
# Fibroblast growth factor 14: Fibroblast growth factor 14 (Homo sapiens, UniProt Q92915)
SMILES,target,assay,endpoint,result
Cn1cc(-c2ccnc3ccccc23)c(-c2ccccn2)n1,MAPK14,"enzyme activity, inhibitor, ADP detection",IC50,9.4 µM
COc1nc(-c2cccc(-c3ccccc3)c2C)ccc1CNCCNC(=O)CCCCCCCCCCC(=O)N1CCN(CCNC(=O)c2cc3c(=O)n4cccc(C)c4nc3n(CCc3cccs3)c2=N)CC1,"Programmed cell death 1 ligand 1 (Cd274, Mus musculus, UniProt Q9EP73)","binding, BLI",Kd,0.625 µM
Cc1cc(Oc2ncccc2CN2CCN(c3ccccc3)CC2)ccc1-c1c(C)c(=O)[nH]c(=O)n1C,ADRA2C,"ligand displacement, radioligand",Ki,0.0115 µM
CCOc1ccccc1C(=O)CC(SCc1ccc(Cl)cc1)C(=O)O (stereo not drawn),PLEKHA3,"ligand displacement, FP",Ki,7.8 µM
Cc1cc(Oc2ncccc2CN2CCN(c3ccc([N+](=O)[O-])cc3Cl)CC2)ccc1-c1c(C)c(=O)[nH]c(=O)n1C,ADRA2C,"ligand displacement, radioligand",Ki,0.623 µM
c1ccc(-c2n[nH]cc2-c2ccncc2)nc1,MAPK14,"enzyme activity, inhibitor, ADP detection",IC50,4.5 µM
Cc1cc(Oc2ncccc2CN2CCN(C(c3ccccc3)c3ccccc3)CC2)ccc1-c1c(C)c(=O)[nH]c(=O)n1C,ADRA2C,"ligand displacement, radioligand",Ki,0.137 µM
CCOc1ccc(-c2cc(C(=O)O)c(-c3ccc(Cl)cc3)o2)cc1,PLEKHA3,"ligand displacement, FP",Ki,0.55 µM
CC(=O)Nc1ccc(Oc2ccc3c(c2)C(=O)N(c2cc(C)ccc2C)C3=O)cc1,Fibroblast growth factor 14,"binding, SPR",Kd,13.6 µM
CCOc1ccc(C(=O)CC(SCc2ccc(F)cc2)C(=O)O)cc1 (stereo not drawn),PLEKHA3,"ligand displacement, FP",Ki,13.8 µM
Cc1cc(Oc2ncccc2CN2CCN(c3ccccc3C#N)CC2)ccc1-c1c(C)c(=O)[nH]c(=O)n1C,ADRA2C,"ligand displacement, radioligand",Ki,0.0563 µM
CCOc1ccc(C(=O)CC(SCc2ccc(Cl)cc2)C(=O)O)cc1OCC (stereo not drawn),PLEKHA3,"ligand displacement, FP",Ki,6.81 µM
Cc1cc(Oc2ncccc2CN2CCN(Cc3ccc(F)cc3)CC2)ccc1-c1c(C)c(=O)[nH]c(=O)n1C,ADRA2C,"ligand displacement, radioligand",Ki,0.206 µM
Cc1cccc(NC(=O)Cn2cc(CO)c3ccccc32)c1,Fibroblast growth factor 14,"binding, SPR",Kd,1.9 µM
CCOc1ccc(C(=O)CC(SCc2ccc(Cl)cc2)C(=O)OC)cc1 (stereo not drawn),PLEKHA3,"ligand displacement, FP",Ki,17.3 µM
